# According to the RNAGym collection of RNA variant scans (doi:10.1126/science.aae0568):
# Fewer inactive variants are shown than the library holds.
# B1: tRNA (parent)
# chain: GUUCCGUUGGCGUAAUGGUAACGCGUCUCCCUCCUAAGGAGAAGACUGCGGGUUCGAGUCCCGUACGGAACG
# Variants of: B1
# Assay: yeast fitness relative to wild type (ratio to wild type); higher = fitter; tRNA-Arg(CCU), competitive growth, 37 C, YPD
# In short: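 Changes in genotype frequencies gave Darwinian fitness relative to wild type. Frequencies were read by 100-nucleotide paired-end sequencing of gene amplicons before and after pooled Saccharomyces cerevisiae strains, carrying tRNA-Arg(CCU) gene variants at the native locus, were competed in YPD at 37°C for 24 hours in six replicates. A genotype was kept only with ≥ 100 starting reads, and estimates < 0.5 were set to 0.5.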
row,Variant,yeast fitness
1,GUUCCGUUGGCGUAAUGGUAACGCGUCUCCCUCCUAAGGAGAAGUCUGCGGGUUCGGGCCCCGUACGGAACG,0.597
2,GUUCCGUUGGCGUAAUGGUAACGCGUCUCCCUCCUAAGGAGAAGGCUGCGGGUUAGACUCCCGUACGGAACG,0.537
3,GUUCCGUUGGCGUAAUGGUAACGCGUCUCCCUCCUAAGGAGAAGGCUGCGGGGUCGAGUCCCGUAUGGUACG,≤ 0.5
4,GUUCCGUUGGCGUAAUGGUAACGCGUCUCCCUCCUAAGGAGAAGCCUGCGGGUUCGAGUCCCGUACUGAACG,0.874
5,GUUCCGUUGGCGUAAUGGUAACGCGUCUCCCUCCUAAGGAGAAGCCUGCGGGUUCGAGUCCCGUACCGAACG,0.639
6,GUUCCGUUGGCGUAAUGGUAACGCGUCUCCCUCCUAAGGAGAAGGCUGCGGGUUUGAGUCCCGUGCGGAACG,0.544
7,GUUCCGUUGGCGUAAUGGUAACGCGUCUCCCUCCUAAGGAGAAGGCUGCGGGUUUGAGUCCCGUCCGGAACG,≤ 0.5
8,GUUCCGUUGGCGUAAUGGUAACGCGUCUCCCUCCUAAGGAGAAGCCUACGGGUUCGAGUCCCGUACGGAUCG,0.654
9,GUUCCGUUGGCGUAAUGGUAACGCGUCUCCCUCCUAAGGAGAAGGCUGCGAGUUCGAGUCCCGUACGGAACG,0.716
10,GUUCCGUUGGCGUAAUGGUAACGCGUCUCCCUCCUAAGGAGAAGGCUGCGGGUUCGAGUCCAGUACGGAACG,0.8
11,GUUCCGUUGGCGUAAUGGUAACGCGUCUCCCUCCUAAGGAGAAGGCUGCGGGUUCGAGUCCGGUACGGAACG,0.832
12,GUUCCGUUGGCGUAAUGGUAACGCGUCUCCCUCCUAAGGAGAAGGCUGCAGGUCCGAGUCCCGUACGGAACG,≤ 0.5
13,GUUCCGUUGGCGUAAUGGUAACGCGUCUCCCUCCUAAGGAGAAGUCUGCGGGUUCGUGUCCCGUACGGAACG,0.744
14,GUUCCGUUGGCGUAAUGGUAACGCGUCUCCCUCCUAAGGAGAAGGCUGCAGGUUCGAGUCCCGUACGGAACG,0.857
15,GUUCCGUUGGCGUAAUGGUAACGCGUCUCCCUCCUAAGGAGAAGCCCGCGGGUUCGAGUCCCGCCCGGAACG,0.725
16,GUUCCGUUGGCGUAAUGGUAACGCGUCUCCCUCCUAAGGAGAAGCCUGCAGGUUCGAGUCCUGUACGGAACG,0.868
17,GUUCCGUUGGCGUAAUGGUAACGCGUCUCCCUCCUAAGGAGAAGGCUGCGGGUUUGAGUCCCGUACAGAACG,0.656
18,GUUCCGUUGGCGUAAUGGUAACGCGUCUCCCUCCUAAGGAGAAGGCUGCGGGUUCGAAUCCCGUACGGAACG,1.04
19,GUUCCGUUGGCGUAAUGGUAACGCGUCUCCCUCCUAAGGAGAAGGCUGCGGGUUCGAAUCCCGUUCGGAACG,0.741

row,Variant,yeast fitness
1,GUUCCGUUGGCGUAAUGGUAACGCGUCUCCCUCCUAAGGAGAAGGUUGCGCGUUCGAGUCCCGUACGGAACG,≤ 0.5
2,GUUCCGUUGGCGUAAUGGUAACGCGUCUCCCUCCUAAGGAGAAGGCUGCGGGUUUGAGUCCCGUACAGGACG,≤ 0.5
3,GUUCCGUUGGCGUAAUGGUAACGCGUCUCCCUCCUAAGGAGAAGGCUGCGGGUUCGAGUCCCGUACGGACCG,0.989
4,GUUCCGUUGGCGUAAUGGUAACGCGUCUCCCUCCUAAGGAGAAGCCUGCGGGUUCGAGUCCCAUACGGUACG,0.793
5,GUUCCGUUGGCGUAAUGGUAACGCGUCUCCCUCCUAAGGAGAAGCCUGCGGGUUCGAGUCCCGUACGCAACG,0.839
6,GUUCCGUUGGCGUAAUGGUAACGCGUCUCCCUCCUAAGGAGAAGGCUGCGGGUUCGAGCCCCGUACGGAACG,1.03
7,GUUCCGUUGGCGUAAUGGUAACGCGUCUCCCUCCUAAGGAGAAGGCUGCGGGUUCGUGUCCCGUACGGAACG,0.751
8,GUUCCGUUGGCGUAAUGGUAACGCGUCUCCCUCCUAAGGAGAAGGUUGCGCGUUCGAGUCCCGUACCGAACG,≤ 0.5
9,GUUCCGUUGGCGUAAUGGUAACGCGUCUCCCUCCUAAGGAGAAGGCUGCGGGUUCGAGUCCCGUAAGGAACG,0.581
10,GUUCCGUUGGCGUAAUGGUAACGCGUCUCCCUCCUAAGGAGAAGGCUGCGAGUUCGAGCCCCGUACGGAACG,≤ 0.5
11,GUUCCGUUGGCGUAAUGGUAACGCGUCUCCCUCCUAAGGAGAAGCCUGCGGGUACGAGUCCCGUAUGGAACG,≤ 0.5
12,GUUCCGUUGGCGUAAUGGUAACGCGUCUCCCUCCUAAGGAGAAGCCUGCGGGUUCGAGUCCUGUACGGAACG,0.842
13,GUUCCGUUGGCGUAAUGGUAACGCGUCUCCCUCCUAAGGAGAAGGCCGCGGGUUCGAGUCCAGUUAGGAACG,≤ 0.5
14,GUUCCGUUGGCGUAAUGGUAACGCGUCUCCCUCCUAAGGAGAAGCCUGCGGGUUCCAGUCCCGUACGGAACG,0.64
15,GUUCCGUUGGCGUAAUGGUAACGCGUCUCCCUCCUAAGGAGAAGCCUGCGGGUUCAAGUCCCGUACGGAACG,0.977
16,GUUCCGUUGGCGUAAUGGUAACGCGUCUCCCUCCUAAGGAGAAGGCUGCGGGUUCGAGUCUCGUACGGAACG,1.03
17,GUUCCGUUGGCGUAAUGGUAACGCGUCUCCCUCCUAAGGAGAAGCCUGCCGGUUCGAGUCCCGUACGGAACG,0.604
18,GUUCCGUUGGCGUAAUGGUAACGCGUCUCCCUCCUAAGGAGAAGGCCCCGGGUUCGAGACCCGUACGGAACG,0.576
19,GUUCCGUUGGCGUAAUGGUAACGCGUCUCCCUCCUAAGGAGAAGGCGGCGGGUUCGAGUCCCGUACGGAACG,0.756
